Results on two molecules are retold here after ChEMBL document CHEMBL5705891, “Small-molecule kinase inhibitors provide insight into Mps1 cell cycle function” (Nat Chem Biol, 2010).

The source made the active and inactive calls. The calls are words filed in the database; no cut-off is given here.

Data set [1] in a line: Inhibition of Mps1 in Potoroo PTK2 cells expressing EyFP-tagged human Mad2 assessed as reduction in time spent in mitosis at 10 uM incubated for 1 hr by fluorescence based imaging analysis relative to control. Also on record: species or system Pt K2. As to conditions: Potorous tridactylus. The essentials:
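Randomly cycling PtK2 cells stably expressing hsMad2-EYFP were pretreated 1 h with 10 μM inhibitor, DMSO or no treatment. Time-lapse imaging at 37°C, 5% CO₂ scored mitotic duration from NEB to NER. Average time was reported (N=26–29); 95% CI; Student's t test.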

In another data set the test system is UTRM10. The data set can be described thus: Effect on centrosome overduplication in hydroxyurea-treated UTRM10 cells (unknown origin) at 10 to 25 uM incubated for 48 hrs by centrin staining based analysis. As to conditions: dose 10-25 µM.
In data set [2] the test system is TERT-RPE1. The data set can be described thus: Antiproliferative activity against hTERT-RPE1 cells at 10 uM incubated for 4 days by Syto60 staining based assay. It is filed as toxicity, cell-based. The conditions noted are these: human, tert-rpe1, 96 h, time 4 day.
Data set [3] has as its system HCT-116. The data set can be described thus: Antiproliferative activity against human HCT-116 cells with p53-/- assessed as loss of clonal survival upto 10 uM incubated for 10 days by crystal violet staining based assay. The data set is classed as functional, cell-based. As to conditions: time 10.0 day. A digest of the protocol:
(§1)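 Colony outgrowth: cells plated at 200 cells per 60-mm dish, exposed to compound or DMSO vehicle and stained with crystal violet after 10 days. HCT116 grown in McCoy's 5A; A549 and HeLa in DMEM; hTERT-RPE1 in DMEM/F-12. All media had 10% FBS and penicillin/streptomycin, 37°C, 5% CO2. Quantified from 3 independent experiments, mean + SD, Student's t test.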

The target of data set [4] is Leukocyte tyrosine kinase receptor (Homo sapiens, UniProt P29376). The data set can be described thus: Binding affinity to LTK (unknown origin) assessed as dissociation constant by Ambit kinase binding assay.
Leukocyte tyrosine kinase receptor, sequence (P29376 whole entry): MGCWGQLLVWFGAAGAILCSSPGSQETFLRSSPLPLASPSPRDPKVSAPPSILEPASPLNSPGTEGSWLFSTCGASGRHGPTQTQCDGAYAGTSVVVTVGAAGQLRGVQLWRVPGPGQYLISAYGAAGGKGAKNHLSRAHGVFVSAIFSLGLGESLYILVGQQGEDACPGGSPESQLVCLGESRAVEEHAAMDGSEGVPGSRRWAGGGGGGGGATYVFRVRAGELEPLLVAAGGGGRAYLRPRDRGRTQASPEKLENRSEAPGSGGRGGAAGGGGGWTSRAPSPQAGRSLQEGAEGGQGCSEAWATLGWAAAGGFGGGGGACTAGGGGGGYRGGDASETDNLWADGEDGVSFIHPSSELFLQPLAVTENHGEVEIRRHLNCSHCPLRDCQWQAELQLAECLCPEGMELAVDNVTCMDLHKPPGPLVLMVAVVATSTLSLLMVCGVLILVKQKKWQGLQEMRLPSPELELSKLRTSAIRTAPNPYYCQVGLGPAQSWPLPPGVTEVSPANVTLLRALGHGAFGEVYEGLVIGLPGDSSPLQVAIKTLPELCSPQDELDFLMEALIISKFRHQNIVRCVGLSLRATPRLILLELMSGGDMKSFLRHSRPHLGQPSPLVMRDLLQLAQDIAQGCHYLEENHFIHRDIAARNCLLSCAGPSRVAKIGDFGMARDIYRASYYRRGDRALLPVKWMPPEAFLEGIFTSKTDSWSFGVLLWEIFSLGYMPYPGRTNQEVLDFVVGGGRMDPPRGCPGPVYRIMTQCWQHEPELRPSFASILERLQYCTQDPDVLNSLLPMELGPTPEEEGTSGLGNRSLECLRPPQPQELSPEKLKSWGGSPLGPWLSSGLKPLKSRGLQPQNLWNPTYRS
The next data set deals with U2OS. The data set can be described thus: Induction of aneuploidy in UTRM10 cells (unknown origin) expressing LAP-tagged Mps1 M602Q mutant at 5 uM treated for 48 hrs by FACS analysis. It is filed as functional, cell-based. The essentials:
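UTRM10 cells expressing RNAi-resistant LAP-Mps1 WT or M602Q were treated with compound or DMSO for 48 h, then DNA content was analysed by FACS.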

Data set [5] concerns HCT-116. The data set can be described thus: Cytotoxicity against human HCT-116 cells assessed as loss of cell viability at 5 to 10 uM incubated for 10 days by crystal violet staining based assay. The data set is classed as functional. The conditions noted are these: dose 5-10 µM, time 10.0 day. A digest of the protocol: as §1
Data set [6] addresses Serine/threonine-protein kinase Chk2 (Homo sapiens) (UniProt O96017). The data set can be described thus: Inhibition of CHEK2 (unknown origin) assessed as residual enzyme activity at 10 uM by Ambit kinase binding assay relative to control.
The nature of data set [7]: Inhibition of Mps1 in Potoroo PTK2 cells expressing EyFP-tagged human Mad2 assessed as decrease in Mad2 recruitment to kinetochore at 10 uM incubated for 1 hr by fluorescence based imaging analysis relative to control. Also on record: species or system Pt K2. As to conditions: Potorous tridactylus. A digest of the protocol: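 PtK2 (male Potorous tridactylus kidney) cells stably expressing human Mad2-EYFP, cultured in Advanced MEM with 2% FBS. Cells were pretreated 1 h with 10 μM inhibitor or DMSO, then given DMSO or nocodazole (200 ng·ml⁻¹). Time-lapse imaging ran at 37°C from NEBD. Kinetochore Mad2-EYFP density was background-corrected and normalized. N=20–29 cells; 95% CI; Student's t test.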

The subject of data set [8] is TERT-RPE1. The data set can be described thus: Induction of aneuploidy in human TERT-RPE1 cells assessed as frequency of non-disjunction events per cell at 10 uM treated for 24 hrs by karyo-typing analysis (reference value: 0.1). The data set is classed as functional. The essentials:
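Asynchronous cells were exposed to 10 μM compound for 24 h. Medium was then replaced with medium containing 100 ng/mL colcemid for 2 h to arrest cells in metaphase, after which cells were harvested and karyotyped.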

Data set [9] concerns the target Aurora kinase B (Homo sapiens) (UniProt Q96GD4). The data set can be described thus: Inhibition of Aurora B activation in human U2OS cells by Western blot analysis. It is filed as cell-based. For orientation: In western blotting, separated proteins are transferred to a membrane and probed.
The target of data set [10] is ALK tyrosine kinase receptor (Homo sapiens, UniProt Q9UM73). The data set can be described thus: Binding affinity to ALK (unknown origin) assessed as dissociation constant by Ambit kinase binding assay.
Data set [11] addresses Tyrosine-protein kinase Fer (Homo sapiens) (UniProt P16591). The data set can be described thus: Inhibition of FER (unknown origin) assessed as residual enzyme activity at 10 uM by Ambit kinase binding assay relative to control.
Data set [12] addresses Mitogen-activated protein kinase 1 (Homo sapiens, UniProt P28482). The data set can be described thus: Inhibition of ERK2 (unknown origin) assessed as residual enzyme activity at 10 uM by Ambit kinase binding assay relative to control.
A further data set has as its target Insulin receptor (Homo sapiens, UniProt P06213). The data set can be described thus: Binding affinity to INSR (unknown origin) assessed as dissociation constant by Ambit kinase binding assay.
A further data set has as its target Activated CDC42 kinase 1 (Homo sapiens, UniProt Q07912). The data set can be described thus: Inhibition of TNK2 (unknown origin) assessed as residual enzyme activity at 10 uM by Ambit kinase binding assay relative to control.
The target of data set [13] is Ribosomal protein S6 kinase alpha-6 (Homo sapiens) (UniProt Q9UK32). The data set can be described thus: Inhibition of RPS6KA6 kinase domain 2 (unknown origin) assessed as residual enzyme activity at 10 uM by Ambit kinase binding assay relative to control.
Ribosomal protein S6 kinase alpha-6 (Homo sapiens), sequence (Q9UK32 whole entry, the tested form may be a part): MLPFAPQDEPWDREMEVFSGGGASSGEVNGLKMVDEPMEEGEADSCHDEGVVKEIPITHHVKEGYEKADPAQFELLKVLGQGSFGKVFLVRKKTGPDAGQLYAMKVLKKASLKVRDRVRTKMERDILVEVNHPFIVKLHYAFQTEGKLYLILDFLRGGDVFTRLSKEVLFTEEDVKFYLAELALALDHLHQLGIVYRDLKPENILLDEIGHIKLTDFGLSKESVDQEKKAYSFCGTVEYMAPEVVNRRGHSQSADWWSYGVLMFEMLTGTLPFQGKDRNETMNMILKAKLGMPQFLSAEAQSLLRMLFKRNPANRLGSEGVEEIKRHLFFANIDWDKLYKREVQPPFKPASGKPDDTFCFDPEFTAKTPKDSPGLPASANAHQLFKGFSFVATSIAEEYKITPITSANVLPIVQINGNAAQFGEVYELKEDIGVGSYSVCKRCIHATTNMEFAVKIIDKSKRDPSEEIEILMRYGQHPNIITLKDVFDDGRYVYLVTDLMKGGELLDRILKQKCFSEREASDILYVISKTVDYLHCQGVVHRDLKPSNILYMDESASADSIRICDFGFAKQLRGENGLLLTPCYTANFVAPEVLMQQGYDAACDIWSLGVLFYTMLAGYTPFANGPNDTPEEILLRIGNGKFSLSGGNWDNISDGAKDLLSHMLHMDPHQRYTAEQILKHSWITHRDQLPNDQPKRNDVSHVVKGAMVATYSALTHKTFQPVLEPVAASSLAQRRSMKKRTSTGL
Data set [14] has as its target Mitogen-activated protein kinase 12 (Homo sapiens) (UniProt P53778). The data set can be described thus: Inhibition of p38-gamma (unknown origin) assessed as residual enzyme activity at 10 uM by Ambit kinase binding assay relative to control.
For data set [15], the target named is Aurora kinase C (Homo sapiens) (UniProt Q9UQB9). The data set can be described thus: Inhibition of AURKC (unknown origin) assessed as residual enzyme activity at 10 uM by Ambit kinase binding assay relative to control.
Data set [16] has as its target Serine/threonine-protein kinase tousled-like 2 (Homo sapiens) (UniProt Q86UE8). The data set can be described thus: Inhibition of TLK2 (unknown origin) assessed as residual enzyme activity at 10 uM by Ambit kinase binding assay relative to control.
For data set [17], the target named is Ankyrin repeat and protein kinase domain-containing protein 1 (Homo sapiens) (UniProt Q8NFD2). The data set can be described thus: Inhibition of ANKK1 (unknown origin) assessed as residual enzyme activity at 10 uM by Ambit kinase binding assay relative to control.
For data set [18], the target named is Serine/threonine-protein kinase pim-3 (Homo sapiens) (UniProt Q86V86). The data set can be described thus: Inhibition of PIM3 (unknown origin) assessed as residual enzyme activity at 10 uM by Ambit kinase binding assay relative to control.
Data set [19] has as its target Cyclin-dependent kinase 7 (Homo sapiens) (UniProt P50613). The data set can be described thus: Inhibition of CDK7 (unknown origin) assessed as residual enzyme activity at 10 uM by Ambit kinase binding assay relative to control.
For data set [20], the target named is Inhibitor of nuclear factor kappa-B kinase subunit alpha (Homo sapiens) (UniProt O15111). The data set can be described thus: Inhibition of IKK-alpha (unknown origin) assessed as residual enzyme activity at 10 uM by Ambit kinase binding assay relative to control.
Data set [21] has as its target Ribosomal protein S6 kinase alpha-4 (Homo sapiens) (UniProt O75676). The data set can be described thus: Inhibition of RPS6KA4 kinase domain 2 (unknown origin) assessed as residual enzyme activity at 10 uM by Ambit kinase binding assay relative to control.

Aurora kinase B (Homo sapiens), sequence (Q96GD4 whole entry): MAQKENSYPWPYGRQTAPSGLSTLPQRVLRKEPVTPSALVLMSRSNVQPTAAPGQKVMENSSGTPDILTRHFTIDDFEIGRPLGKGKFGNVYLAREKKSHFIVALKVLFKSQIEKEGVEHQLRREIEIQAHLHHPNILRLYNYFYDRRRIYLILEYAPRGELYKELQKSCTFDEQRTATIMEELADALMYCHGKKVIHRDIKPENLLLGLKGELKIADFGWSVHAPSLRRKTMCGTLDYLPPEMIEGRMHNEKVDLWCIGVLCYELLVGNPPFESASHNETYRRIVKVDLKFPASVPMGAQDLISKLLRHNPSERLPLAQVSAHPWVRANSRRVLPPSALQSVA
Ribosomal protein S6 kinase alpha-4 (Homo sapiens), sequence (O75676 whole entry, looked up, the tested form may be a part): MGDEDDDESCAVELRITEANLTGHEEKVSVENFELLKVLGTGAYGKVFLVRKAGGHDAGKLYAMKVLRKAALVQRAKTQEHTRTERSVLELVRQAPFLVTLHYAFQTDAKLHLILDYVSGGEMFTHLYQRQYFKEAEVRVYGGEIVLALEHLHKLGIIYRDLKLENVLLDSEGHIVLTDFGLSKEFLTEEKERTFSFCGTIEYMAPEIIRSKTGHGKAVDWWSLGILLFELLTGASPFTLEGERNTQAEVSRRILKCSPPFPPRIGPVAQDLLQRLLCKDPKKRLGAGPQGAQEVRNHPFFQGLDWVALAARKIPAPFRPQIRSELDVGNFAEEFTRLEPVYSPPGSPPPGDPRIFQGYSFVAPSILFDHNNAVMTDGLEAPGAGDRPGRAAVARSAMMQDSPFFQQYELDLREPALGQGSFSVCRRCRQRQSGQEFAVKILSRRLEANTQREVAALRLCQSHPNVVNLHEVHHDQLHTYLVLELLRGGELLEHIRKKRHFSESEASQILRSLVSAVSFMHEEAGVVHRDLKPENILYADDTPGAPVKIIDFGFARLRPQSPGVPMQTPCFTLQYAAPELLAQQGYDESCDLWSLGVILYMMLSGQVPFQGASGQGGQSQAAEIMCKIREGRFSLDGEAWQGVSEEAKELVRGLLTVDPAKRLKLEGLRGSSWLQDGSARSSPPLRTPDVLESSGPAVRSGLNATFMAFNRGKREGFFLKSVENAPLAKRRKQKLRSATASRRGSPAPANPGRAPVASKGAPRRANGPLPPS
Activated CDC42 kinase 1, sequence (Q07912 whole entry, looked up, the tested form may be a part): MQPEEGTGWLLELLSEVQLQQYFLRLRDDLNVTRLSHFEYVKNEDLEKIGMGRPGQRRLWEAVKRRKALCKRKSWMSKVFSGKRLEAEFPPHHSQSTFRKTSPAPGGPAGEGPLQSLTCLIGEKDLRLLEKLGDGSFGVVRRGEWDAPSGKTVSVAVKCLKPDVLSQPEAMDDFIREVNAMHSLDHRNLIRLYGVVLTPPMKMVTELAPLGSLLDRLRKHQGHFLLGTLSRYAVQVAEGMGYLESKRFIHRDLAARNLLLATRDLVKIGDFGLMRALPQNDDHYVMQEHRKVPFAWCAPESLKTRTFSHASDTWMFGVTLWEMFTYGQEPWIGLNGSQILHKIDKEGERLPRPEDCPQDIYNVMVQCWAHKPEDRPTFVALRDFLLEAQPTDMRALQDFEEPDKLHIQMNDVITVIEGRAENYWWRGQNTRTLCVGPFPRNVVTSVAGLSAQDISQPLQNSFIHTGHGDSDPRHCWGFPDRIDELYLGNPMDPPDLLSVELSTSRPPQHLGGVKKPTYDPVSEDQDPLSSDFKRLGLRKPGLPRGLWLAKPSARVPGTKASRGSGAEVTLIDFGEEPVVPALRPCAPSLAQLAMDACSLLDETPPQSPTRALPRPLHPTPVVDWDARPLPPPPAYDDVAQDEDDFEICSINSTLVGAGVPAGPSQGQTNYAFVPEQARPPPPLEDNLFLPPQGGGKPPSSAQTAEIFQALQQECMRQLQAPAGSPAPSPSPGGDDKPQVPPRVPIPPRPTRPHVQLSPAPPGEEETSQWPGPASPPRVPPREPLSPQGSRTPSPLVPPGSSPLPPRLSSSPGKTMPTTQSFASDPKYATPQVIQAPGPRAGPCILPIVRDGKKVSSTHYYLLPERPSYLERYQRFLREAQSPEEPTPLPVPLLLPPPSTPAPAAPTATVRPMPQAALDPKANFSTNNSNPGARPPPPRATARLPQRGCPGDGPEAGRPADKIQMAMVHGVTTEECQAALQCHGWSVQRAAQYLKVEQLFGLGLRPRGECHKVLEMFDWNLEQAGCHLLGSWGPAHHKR
Serine/threonine-protein kinase Chk2 (Homo sapiens), sequence (O96017 whole entry): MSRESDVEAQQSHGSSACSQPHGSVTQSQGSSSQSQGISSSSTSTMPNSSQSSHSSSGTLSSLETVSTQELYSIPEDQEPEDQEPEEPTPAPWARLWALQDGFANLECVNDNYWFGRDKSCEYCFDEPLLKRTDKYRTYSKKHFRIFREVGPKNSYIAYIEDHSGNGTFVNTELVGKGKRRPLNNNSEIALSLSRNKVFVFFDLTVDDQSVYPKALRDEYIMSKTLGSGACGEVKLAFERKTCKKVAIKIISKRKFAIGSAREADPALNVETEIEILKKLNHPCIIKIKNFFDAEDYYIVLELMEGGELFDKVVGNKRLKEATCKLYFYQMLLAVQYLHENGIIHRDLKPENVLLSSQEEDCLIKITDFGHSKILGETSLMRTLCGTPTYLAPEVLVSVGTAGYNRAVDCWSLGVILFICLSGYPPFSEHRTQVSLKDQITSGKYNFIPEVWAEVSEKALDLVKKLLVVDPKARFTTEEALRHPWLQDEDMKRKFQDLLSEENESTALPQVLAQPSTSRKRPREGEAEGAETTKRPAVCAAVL
Mitogen-activated protein kinase 12 (Homo sapiens), sequence (P53778 whole entry): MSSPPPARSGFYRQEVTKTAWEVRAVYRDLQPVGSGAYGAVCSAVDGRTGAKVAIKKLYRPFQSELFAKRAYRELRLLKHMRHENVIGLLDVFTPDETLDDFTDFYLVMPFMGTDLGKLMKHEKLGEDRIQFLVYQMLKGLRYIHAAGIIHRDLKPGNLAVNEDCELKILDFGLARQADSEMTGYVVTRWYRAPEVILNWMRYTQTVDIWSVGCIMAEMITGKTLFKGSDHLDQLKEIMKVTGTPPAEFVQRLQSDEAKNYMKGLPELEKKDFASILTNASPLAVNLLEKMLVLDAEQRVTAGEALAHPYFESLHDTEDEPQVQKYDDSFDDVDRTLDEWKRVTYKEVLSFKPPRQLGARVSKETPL
Mitogen-activated protein kinase 1, sequence (P28482 whole entry): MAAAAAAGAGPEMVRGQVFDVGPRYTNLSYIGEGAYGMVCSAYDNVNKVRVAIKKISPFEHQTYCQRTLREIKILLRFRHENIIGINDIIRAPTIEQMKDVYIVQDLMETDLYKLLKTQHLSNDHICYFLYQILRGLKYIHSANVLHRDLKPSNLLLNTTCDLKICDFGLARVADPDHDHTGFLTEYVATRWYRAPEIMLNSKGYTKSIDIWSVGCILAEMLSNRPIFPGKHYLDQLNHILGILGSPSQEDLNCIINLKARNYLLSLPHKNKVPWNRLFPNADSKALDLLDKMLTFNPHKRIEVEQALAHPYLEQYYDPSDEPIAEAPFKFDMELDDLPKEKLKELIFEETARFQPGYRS

For `COc1cc(N2CCC(O)CC2)ccc1Nc1cc(Nc2ccccc2S(=O)(=O)C(C)C)c2cc[nH]c2n1`, the inhibition at 10 µM in data set [1] was about 40%; in [7], 80%. Moreover, in the data set with UTRM10, the outcome was inactive. In addition, the Activity entry was “Toxic” in the data set with TERT-RPE1 [2]; 7.3% in [6]; 3.3 in the data set with TERT-RPE1 [8]; 16% in [11]; 6% in data set [12]; 14% at Activated CDC42 kinase 1. In addition, the result with HCT-116 [3], in the data set with U2OS and with HCT-116 [5] was Active. Besides, the figures for the Kd (in data set [4]; in [10]; at Insulin receptor) were 29 nM, 21 nM and 470 nM, respectively. The inhibition entry in data set [9] was “Active”.

On to `O=C1c2ccccc2-c2n[nH]c3cccc1c23`, for which the Activity turned out to be 3% in data set [13]; 21% in data set [14]; 23% in data set [15]; 30% in [16]; 0.95% in data set [17]; 14% in [18]. For the same molecule, the Activity in data set [19] was determined as 26%; in [20], 0.1%; in data set [21], 3.4%.

For orientation: inhibition means the relative decrease from the control value, in per cent. A word on the Kd: it is the constant that tells how readily two partners part at equilibrium.
